Reference: publication PMC6512341 (ACS chemical neuroscience, 2018)

Columns and labels:
HDAC6 [1] = details: cited from earlier work; for activity against HDAC6 (in words) / selectivity over HDAC1 (in words): Figure 1a
HDAC6 [2] = biological target: T1, HDAC6 (Homo sapiens, UniProt Q9UBN7); experiment: HDAC1–11 enzyme assays; type: biochemical; details: for HDAC6 activity (in words): Figure 1a, compared with phenylhydroxamate 1
T1 sequence (Q9UBN7 1-1215): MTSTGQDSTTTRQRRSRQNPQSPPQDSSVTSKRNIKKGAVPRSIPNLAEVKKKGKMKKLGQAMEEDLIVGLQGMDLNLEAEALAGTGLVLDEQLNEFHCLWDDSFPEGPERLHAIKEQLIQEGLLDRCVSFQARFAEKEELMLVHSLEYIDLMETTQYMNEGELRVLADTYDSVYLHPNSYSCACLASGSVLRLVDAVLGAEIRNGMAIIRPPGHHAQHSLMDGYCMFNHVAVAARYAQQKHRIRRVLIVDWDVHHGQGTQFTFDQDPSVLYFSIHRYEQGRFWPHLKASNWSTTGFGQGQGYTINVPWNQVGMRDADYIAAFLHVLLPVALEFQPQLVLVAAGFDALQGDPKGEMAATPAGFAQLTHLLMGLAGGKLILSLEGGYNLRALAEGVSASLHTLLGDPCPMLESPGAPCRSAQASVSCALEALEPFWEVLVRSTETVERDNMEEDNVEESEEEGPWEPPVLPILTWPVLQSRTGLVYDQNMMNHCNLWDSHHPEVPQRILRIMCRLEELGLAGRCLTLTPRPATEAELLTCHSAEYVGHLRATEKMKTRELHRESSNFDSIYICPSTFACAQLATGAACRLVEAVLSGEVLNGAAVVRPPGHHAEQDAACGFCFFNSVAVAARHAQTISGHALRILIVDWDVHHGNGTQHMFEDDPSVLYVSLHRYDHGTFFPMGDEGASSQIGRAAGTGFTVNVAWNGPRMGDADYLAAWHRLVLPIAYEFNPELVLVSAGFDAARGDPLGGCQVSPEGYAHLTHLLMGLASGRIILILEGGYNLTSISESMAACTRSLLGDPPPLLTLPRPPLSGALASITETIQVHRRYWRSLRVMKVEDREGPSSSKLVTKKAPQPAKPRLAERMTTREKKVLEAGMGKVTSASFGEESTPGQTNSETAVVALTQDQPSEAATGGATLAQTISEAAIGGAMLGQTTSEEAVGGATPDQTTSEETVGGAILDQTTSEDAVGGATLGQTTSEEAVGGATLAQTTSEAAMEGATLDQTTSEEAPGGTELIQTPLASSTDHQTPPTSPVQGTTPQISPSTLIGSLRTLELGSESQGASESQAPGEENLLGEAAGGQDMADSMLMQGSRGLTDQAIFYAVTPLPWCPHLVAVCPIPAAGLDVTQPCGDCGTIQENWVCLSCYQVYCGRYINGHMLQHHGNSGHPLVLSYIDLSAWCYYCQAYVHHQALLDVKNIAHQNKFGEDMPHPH

MDCK-MDR1 cell line = experiment: Permeability studies in MDCK-MDR1 cells; type: in vitro ADME; details: MDCK-MDR1 cell line
acetylated α-tubulin [3] = experiment: α-Tubulin acetylation studies in HEK293 cells; type: cell-based; details: tested at 0.01, 0.1, 1, and 10 μM
In short: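 HEK293 cells plated 24 h ahead and treated at 70% confluency with 10 nM–10 µM. Lysed in MPER with protease inhibitors; 2 µg protein boiled, run on 12% gel, transferred to PVDF. Blocked in 5% milk/TBST; anti-acetyl-tubulin 1:3000 overnight at 4 °C, then HRP secondary 1:5000; ECL. Reprobed for total α-tubulin at 1:1000. Densitometric ratio normalized to 10 µM reference HDAC6 inhibitor; n = 3–4; one-way ANOVA vs vehicle.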

MDR1 (P-gp) = experiment: Permeability studies in MDCK-MDR1 cells; type: in vitro ADME; details: dog, MDCK-MDR1, efflux ratio, MDCK-MDR1 cell line
MDR1 = experiment: Permeability studies in MDCK-MDR1 cells; type: in vitro ADME; details: dog, MDCK-MDR1
class IIa isoforms = experiment: HDAC1–11 enzyme assays; type: biochemical, human; details: Figure 2b and c
In short: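 Human full-length recombinant HDAC4, 5, 7 and 9 with fluorogenic Ac-LGK(TFA)-AMC substrate. Enzyme–compound preincubation 5–10 min, then 2 h at 30 °C. Developer added; fluorescence read at plateau. 10-dose, 3-fold dilutions from 30 µM, in duplicate. IC50 from sigmoidal fit.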

acetylated histone 3 = experiment: Histone acetylation in N2a cells; type: cell-based; details: compared to vehicle
In short: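 N2a cells treated at 1 µM or 10 nM; reference HDAC inhibitors served as positive controls. Histones extracted by kit; protein by micro BCA. Samples denatured in reducing buffer at 95 °C for 5 min and blotted to PVDF. Blocked in 5% BSA/TBST 1 h at RT; primaries overnight: acetyl-H3 K9+K14 1:1000, histone 4 1:1000. Ratios normalized to vehicle; n = 4; one-way ANOVA vs vehicle.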

acetylated α-tubulin [4] = experiment: α-Tubulin acetylation in N2a cells; type: cell-based; details: compared to vehicle
[5] = Brain/plasma pilot PK studies of TubA; type: in vivo; details: IV administration, WT mice
[6] = cited from earlier work

| efflux ratio (MDCK-MDR1 cell line) | efflux ratio at 2 h (MDR1 (P-gp)) | Papp A→B at 2 h (MDR1) | Papp B→A at 2 h (MDR1) | Compound | other results |
| --- | --- | --- | --- | --- | --- |
| 0.70 | – | – | – | O=C(NO)c1ccc(Cn2cccn2)cc1 [Compound 6, 4-(1-Pyrazolylmethyl)-N-hydroxybenzamide] | Papp(A−B) (MDCK-MDR1 cell line): 7.35 10^−6, cm/s; Papp(B−A) (MDCK-MDR1 cell line): 5.24 10^−6, cm/s; concentration at which acetylated α-tubulin levels are elevated (acetylated α-tubulin [3]): 10 µM |
| 0.63 | < 1 | 17.6 ×10⁻⁶ cm/s | 11 ×10⁻⁶ cm/s | CN(C)c1ccc(Cc2ccc(C(=O)NO)cc2)cc1 [Compound 7, 4-[4-(Dimethylamino)benzyl]-N-hydroxybenzamide] | concentration at which acetylated α-tubulin levels are elevated (acetylated α-tubulin [3]): 10 µM |
| 3.23 | > 2.5 | 4.44 ×10⁻⁶ cm/s | 13.4 ×10⁻⁶ cm/s | Cc1nc2ccc(F)cc2n1Cc1ccc(C(=O)NO)cc1 [Compound 8, 4-[(6-Fluoro-2-methyl-1-benzimidazolyl)methyl]-N-hydroxybenzamide] | activity against the class IIa isoforms (in words) (class IIa isoforms): strong activity |
| 0.62 | < 1 | 9.14 ×10⁻⁶ cm/s | 5.54 ×10⁻⁶ cm/s | O=C(NO)c1ccc(CN2CCc3ccc(Cl)cc32)cc1 [Compound 10, 4-[(6-Chloroindolin-1-yl)methyl]-N-hydroxybenzamide] | concentration at which acetylated α-tubulin levels are elevated (acetylated α-tubulin [3]): 1 µM |
| 2.95 | > 2.5 | 0.66 ×10⁻⁶ cm/s | 2.05 ×10⁻⁶ cm/s | Cn1c(NCc2ccc(C(=O)NO)cc2)nc2ccccc21 [Compound 12, N-Hydroxy-4-[[(1-methyl-1H-benz[d]imidazol-2-yl)amino]-methyl]benzamide] | – |
| 9.83 | – | 2 ×10⁻⁶ cm/s | 19.7 ×10⁻⁶ cm/s | CN1CCc2c(c3ccccc3n2Cc2ccc(C(=O)NO)cc2)C1 [TubA, tubastatin A, reference compound] | brain/plasma ratio ([5]; 8 min): 0.15; brain/plasma ratio ([5]; 60 min): 0.86; AUCbrain/AUCplasma [6]: 0.18; selectivity against HDAC8 (in words) (HDAC6 [2]; Figure 2b and c): poorer selectivity; selectivity against the class I HDACs 1, 2, and 3 (in words) (HDAC6 [2]; Figure 2b and c): high selectivity |

The next lines start with the molecule.

| Compound | efflux ratio (MDCK-MDR1 cell line) | efflux ratio at 2 h (MDR1 (P-gp)) | Papp A→B at 2 h (MDR1) | Papp B→A at 2 h (MDR1) | other results |
| --- | --- | --- | --- | --- | --- |
| O=C(NO)c1ccccc1 [Compound 1, phenylhydroxamate, reference compound] | – | – | – | – | selectivity over class I HDACs (HDAC6 [1]): more than 10 fold; IC50 (HDAC6 [1]; read-out: IC50 against HDAC6): 115 nM |
| CCN(CC)Cc1ccc(C(=O)NO)cc1 [Compound 2, 4-[(Diethylamino)methyl]-N-hydroxybenzamide] | – | – | – | – | HDAC6 activity (in words) (HDAC6 [2]): reduced HDAC6 activity |
| O=C(NO)c1ccc(CN2CCCC2)cc1 [Compound 3, N-Hydroxy-4-(pyrrolidin-1-ylmethyl)benzamide] | – | – | – | – | HDAC6 activity (in words) (HDAC6 [2]): reduced HDAC6 activity |
| O=C(NO)c1ccc(Cn2cccc2)cc1 [Compound 4, 4-(1-Pyrrolylmethyl)-N-hydroxybenzamide] | – | – | – | – | activity against HDAC6 (in words) (HDAC6 [1]): nanomolar activity; selectivity over HDAC1 (in words) (HDAC6 [1]): high selectivity |
| O=C(NO)c1ccc(Cn2ccc3ccccc32)cc1 [Compound 5, 4-(1-Indolylmethyl)-N-hydroxybenzamide] | – | – | – | – | activity against HDAC6 (in words) (HDAC6 [1]): nanomolar activity; selectivity over HDAC1 (in words) (HDAC6 [1]): high selectivity |
| Cc1nc2ccccc2n1Cc1ccc(C(=O)NO)cc1F [Compound 9, 3-Fluoro-N-hydroxy-4-[(2-methyl-1-benzimidazolyl)methyl]-benzamide] | 4.23 | > 2.5 | 3.89 ×10⁻⁶ cm/s | 13.2 ×10⁻⁶ cm/s | activity against the class IIa isoforms (in words) (class IIa isoforms): strong activity |
| O=C(NO)c1ccc(CN2CCc3ccc(F)cc32)cc1 [Compound 11, 4-[(6-Fluoroindolin-1-yl)methyl]-N-hydroxybenzamide] | 1.05 | < 1 | 10.5 ×10⁻⁶ cm/s | 11.1 ×10⁻⁶ cm/s | concentration at which acetylated α-tubulin levels are elevated (acetylated α-tubulin [3]): 1 µM |
| CC(/C=C/C(=O)NO)=C\[C@@H](C)C(=O)c1ccc(N(C)C)cc1 [TSA, Trichostatin A, reference compound] | – | – | – | – | levels of acetylated histone 3 to histone 4 (acetylated histone 3): increased levels of both acetylated α-tubulin and acetylated histone H3 significantly; ratio of acetylated α-tubulin to α-tubulin (acetylated α-tubulin [4]): increased levels of both acetylated α-tubulin and acetylated histone H3 significantly |
